In ChEMBL document CHEMBL4680124, “2-Styryl-4-aminoquinazoline derivatives as potent DNA-cleavage, p53-activation and in vivo effective anticancer agents” (Eur J Med Chem, 2020):

Experiments:
Type in all cases: functional, cell-based
T-24 = test: Cytotoxicity against human T-24 cells […] assessed as reduction in cell viability preincubated for 48 hrs and measured after 4 hrs by MTT assay
L02 = test: Cytotoxicity against human HL-7702 cells expressing wild type p53 assessed as reduction in cell viability preincubated for 48 hrs and measured after 4 hrs by MTT assay
PC-3 = test: Cytotoxicity against human PC-3 cells assessed as reduction in cell viability preincubated for 48 hrs and measured after 4 hrs by MTT assay
A549 = test: Cytotoxicity against human A549 cells expressing wild type p53 assessed as reduction in cell viability preincubated for 48 hrs and measured after 4 hrs by MTT assay
DU-145 = test: Cytotoxicity against human DU145 cells expressing mutant type p53 assessed as reduction in cell viability preincubated for 48 hrs and measured after 4 hrs by MTT assay
In short: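 MTT assay. Cells grown in DMEM (T24, MGC-803, A549, HL-7702), RPMI-1640 (DU145) or DMEM-F12 (PC-3), each with 10% FBS. Exposed to 1.25–20 µM in medium with 1% DMSO for 48 h, then MTT for 4 h. Formazan dissolved in DMSO and read at 570 nm. Five wells per concentration; means ± SD of independent repeats.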

MGC-803 = test: Cytotoxicity against human MGC-803 cells expressing mutant type p53 assessed as reduction in cell viability preincubated for 48 hrs and measured after 4 hrs by MTT assay

SMILES	IC50 (T-24) [µM]	IC50 (L02) [µM]	IC50 (PC-3) [µM]	IC50 (A549) [µM]	IC50 (DU-145) [µM]	IC50 (MGC-803) [µM]
CC(C)N(CCNc1nc(/C=C/c2ccc([N+](=O)[O-])cc2)nc2ccc(Cl)cc12)C(C)C	56.6	> 100	> 100	> 100	> 100	17.3
COc1ccc(/C=C/c2nc(NCCN3CCCCC3)c3ccccc3n2)cc1OC	10.5	19.8	78.5	82.7	71.6	33.2
CCN(CC)CCNc1nc(/C=C/c2ccc(OC)c(OC)c2)nc2ccccc12	30.2	> 100	50.3	> 100	31.4	> 100
CCN(CC)CCNc1nc(/C=C/c2ccc3c(c2)OCO3)nc2ccc(Cl)cc12	8.17	15.9	14.2	> 100	7.56	11.1
O=[N+]([O-])c1ccc(/C=C/c2nc(NCCN3CCOCC3)c3ccccc3n2)cc1	> 100	> 100	> 100	> 100	> 100	> 100
O=[N+]([O-])c1ccc(/C=C/c2nc(NCCN3CCOCC3)c3cc(Cl)ccc3n2)cc1	> 100	> 100	> 100	> 100	> 100	> 100
CCN(CC)CCNc1nc(/C=C/c2ccc(OC)c(OC)c2)nc2ccc(Cl)cc12	12.2	91.2	> 100	> 100	> 100	16.8
CN(C)CCNc1nc(/C=C/c2ccc3c(c2)OCO3)nc2ccccc12	66.4	57.8	> 100	> 100	> 100	> 100
NCCCCNc1nc(/C=C/c2ccc3c(c2)OCO3)nc2ccccc12	41.2	> 100	> 100	> 100	> 100	24.6
COc1ccc(/C=C/c2nc(NCCN(C)C)c3cc(Cl)ccc3n2)cc1OC	12.1	80.5	23.6	21.3	17.9	11.8
CCN(CC)CCCNc1nc(/C=C/c2ccc([N+](=O)[O-])cc2)nc2ccccc12	5.42	5.3	15.4	> 100	12.3	8.25
NCCCCNc1nc(/C=C/c2ccc3c(c2)OCO3)nc2ccc(Cl)cc12	5.65	> 100	> 100	9.82	50.3	10.3
Clc1ccc2nc(/C=C/c3ccc4c(c3)OCO4)nc(NCCN3CCOCC3)c2c1	38.3	> 100	> 100	> 100	> 100	> 100
CCN(CC)CCCNc1nc(/C=C/c2ccc(OC)c(OC)c2)nc2ccc(Cl)cc12	3.51	5.17	6.25	> 100	5.35	8.42
C(=C\c1nc(NCCN2CCOCC2)c2ccccc2n1)/c1ccc2c(c1)OCO2	> 100	> 100	> 100	> 100	> 100	> 100
COc1ccc(/C=C/c2nc(NCCN3CCOCC3)c3cc(Cl)ccc3n2)cc1OC	91.8	> 100	> 100	> 100	> 100	> 100
Clc1ccc2nc(/C=C/c3ccc4c(c3)OCO4)nc(NCCN3CCCCC3)c2c1	9.22	> 100	> 100	> 100	> 100	14.7

SMILES	IC50 (T-24) [µM]	IC50 (L02) [µM]	IC50 (PC-3) [µM]	IC50 (A549) [µM]	IC50 (DU-145) [µM]	IC50 (MGC-803) [µM]
CN(C)CCCNc1nc(/C=C/c2ccc([N+](=O)[O-])cc2)nc2ccccc12	9.16	21.4	> 100	59.5	24.4	15.7
COc1ccc(/C=C/c2nc(NCCCCN)c3cc(Cl)ccc3n2)cc1OC	7.82	> 100	> 100	50.5	20	14.1
C(=C\c1nc(NCCN2CCCCC2)c2ccccc2n1)/c1ccc2c(c1)OCO2	6.38	9.91	12.2	39.6	8.53	10.7
CN(C)CCNc1nc(/C=C/c2ccc3c(c2)OCO3)nc2ccc(Cl)cc12	9.61	> 100	> 100	> 100	> 100	9.46
COc1ccc(/C=C/c2nc(NCCN3CCCCC3)c3cc(Cl)ccc3n2)cc1OC	7.64	13.9	21.2	> 100	17.2	13.5
CCN(CC)CCNc1nc(/C=C/c2ccc([N+](=O)[O-])cc2)nc2ccccc12	> 100	44.5	> 100	> 100	> 100	> 100
O=[N+]([O-])c1ccc(/C=C/c2nc(NCCN3CCCCC3)c3ccccc3n2)cc1	36.2	> 100	25.6	28.2	> 100	27.6
CC(C)N(CCNc1nc(/C=C/c2ccc3c(c2)OCO3)nc2ccc(Cl)cc12)C(C)C	7.46	> 100	10.6	> 100	8.78	8.57
CN(C)CCCNc1nc(/C=C/c2ccc([N+](=O)[O-])cc2)nc2ccc(Cl)cc12	7.42	> 100	5.32	15.8	8.49	6.67
CCN(CC)CCCNc1nc(/C=C/c2ccc([N+](=O)[O-])cc2)nc2ccc(Cl)cc12	7.12	15	6.89	76.4	8.12	7.37
CN(C)CCCNc1nc(/C=C/c2ccc3c(c2)OCO3)nc2ccc(Cl)cc12	8.12	> 100	> 100	> 100	> 100	17.2
CN(C)CCNc1nc(/C=C/c2ccc([N+](=O)[O-])cc2)nc2ccc(Cl)cc12	6.97	71.3	8.02	> 100	6.76	4.68
CCN(CC)CCCNc1nc(/C=C/c2ccc(OC)c(OC)c2)nc2ccccc12	> 100	> 100	> 100	> 100	> 100	> 100
NCCCCNc1nc(/C=C/c2ccc([N+](=O)[O-])cc2)nc2ccc(Cl)cc12	5.62	> 100	> 100	10	> 100	9.16
COc1ccc(/C=C/c2nc(NCCCN(C)C)c3cc(Cl)ccc3n2)cc1OC	> 100	> 100	> 100	> 100	> 100	> 100
CC(C)N(CCNc1nc(/C=C/c2ccc3c(c2)OCO3)nc2ccccc12)C(C)C	17.5	21.2	> 100	> 100	> 100	11.3
